# Measurements: ChEMBL document CHEMBL2093137, “WHO-TDR NTD Screening”
# Legend:
# [1] = WHO-TDR: Cytotoxicity; format: toxicity, cell-based; conditions: human, MRC5 cells
# Plasmodium falciparum K1 = test: WHO-TDR: Malaria; format: functional, organism-based, Homo sapiens; conditions: Erythrocyte
# Outline: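 A diverse library of 10,000 compounds from Life Chemicals, filtered for drug-likeness and reactive groups, was screened against the intra-erythrocytic Plasmodium falciparum K1 strain in human red blood cells. Previously published standard procedures were followed, with a reference drug as positive control. Antiplasmodial potency is given as IC50.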
# Trypanosoma cruzi = test: WHO-TDR: Chagas disease; format: functional, organism-based, Homo sapiens; conditions: MRC5
# Outline: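 A diverse library of 10,000 compounds from Life Chemicals, filtered for drug-likeness and reactive groups, was screened against intracellular amastigotes of Trypanosoma cruzi Tulahuen CL2 beta-galactosidase strain. The parasites were grown in MRC-5SV2 human lung fibroblast host cells, and a reference drug served as positive control under previously published standard procedures. Antiparasitic potency is given as IC50.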
# [2] = tested on: Trypanosoma brucei brucei; test: WHO-TDR: Human African Trypanosomiasis (HAT); format: functional, organism-based; conditions: Squib-427
# Outline: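 A diverse library of 10,000 compounds from Life Chemicals, filtered for drug-likeness and reactive groups, was screened against bloodstream forms of Trypanosoma brucei Squib 427 strain in a whole-organism assay. Previously published standard procedures were followed, with reference drugs serving as positive controls. Antiparasitic potency is given as IC50.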
# Leishmania infantum = test: WHO-TDR: Leishmaniasis; format: functional, organism-based, Mus musculus; conditions: Macrophage
# Outline: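 A diverse library of 10,000 compounds from Life Chemicals, filtered for drug-likeness and reactive groups, was screened against whole organisms. The targets were intracellular amastigotes of Leishmania infantum MHOM/MA(BE)/67 growing in murine peritoneal macrophages. Previously published standard procedures were followed, with a reference drug as positive control. Antiparasitic potency is given as IC50.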
# Schistosoma mansoni = test: WHO-TDR: Schistosomiasis; format: functional; design: concentration or dose not given beside the values
# Outline: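 Values are reported as percent inhibition and IC50. They come from a whole-organism screen of a 10,000-compound diverse Life Chemicals library against larval and/or adult worms of Schistosoma mansoni, Puerto Rican strain. The library had been filtered for drug-likeness and reactive groups.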
# Onchocerca lienalis = test: WHO-TDR: Onchocerciasis; format: functional; design: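 at 12.5 µM on microfilariae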
# Outline: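 Values are reported as percent inhibition and as IC50. They come from a whole-organism screen of a 10,000-compound diverse Life Chemicals library against microfilariae of Onchocerca ochengi or Onchocerca lienalis. The screen followed previously published standard procedures, with reference drugs as positive controls.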
SMILES,IC50 (Plasmodium falciparum K1) [µg/mL],IC50 [2] [µg/mL],IC50 (Leishmania infantum) [µg/mL],IC50 [1] [µg/mL],IC50 (Trypanosoma cruzi) [µg/mL],% Inhibition (Schistosoma mansoni) [%],% Inhibition (Onchocerca lienalis) [%]
CCOc1ccc2nc(N(CCN(C)C)C(=O)c3cc4ccccc4cc3OC)sc2c1,1.82,0.35,4.72,4.28,0.425,0,0
CN(C)CCCN(C(=O)CCOc1ccccc1)c1nc2c(F)cccc2s1,8.18,4.25,4.25,1.94,0.409,0,0
CN(C)CCN(C(=O)c1cccc(N2C(=O)CCC2=O)c1)c1nc2ccc(Br)cc2s1,1.45,0.356,5.1,> 16.1,4.94,33.3,0
Fc1ccccc1CSc1ccc(-c2ccccn2)nn1,> 8.92,> 8.92,> 8.92,> 8.92,> 8.92,8.3,97
Cn1cc(S(=O)(=O)N2CCN(C(c3ccccc3)c3ccccc3)CC2)c(=O)n(C)c1=O,> 11.5,2.16,3.65,> 11.5,0.34,0,0
O=C(Nc1ccc2c(c1)OCCO2)c1oc2ccccc2c1NC(=O)C1c2ccccc2Oc2ccccc21,5.04,> 15.6,5.04,> 15.6,> 15.6,100,0
O=C(Nc1ccc(-c2cn3c(n2)SCC3)cc1)C1CCCC1,9.4,> 9.4,0.304,> 9.4,> 9.4,0,0
CCN(CC)CCSc1ccc(-c2sc(-c3ccc(F)cc3)nc2C)nn1,0.5,0.314,3.82,> 12.1,3.25,0,6.7
CN(C)CCN(C(=O)CCSc1ccccc1)c1nc2c(Cl)cccc2s1,3.39,4.33,> 13.7,> 13.7,4.15,75,0
CN(C)CCCN(C(=O)c1ccc(N(C)C)cc1)c1nc2ccc(F)cc2s1,0.324,0.435,4.24,4.1,4.49,0,0
CN(C)CCCN(C(=O)Cc1ccccc1)c1nc2ccc(F)cc2s1,0.609,0.382,3.96,3.81,4.16,58.3,0
CN(C)CCCN(C(=O)c1ccc2c(c1)CCCC2)c1nc2ccc(Br)cc2s1,1.16,0.483,0.791,2.1,3.21,66.7,0
Cc1cccc2sc(N(CCCN(C)C)C(=O)c3ccccc3Br)nc12,0.653,0.45,4.55,3.97,4.76,33.3,0
CN(C)CCCN(C(=O)c1ccc(S(=O)(=O)N(C)C2CCCCC2)cc1)c1nc2c(F)cccc2s1,3.44,5.59,5.53,3.08,5.16,0,0

# Continued, in another order:
IC50 (Plasmodium falciparum K1) [µg/mL],IC50 [2] [µg/mL],IC50 (Leishmania infantum) [µg/mL],SMILES,IC50 [1] [µg/mL],IC50 (Trypanosoma cruzi) [µg/mL],% Inhibition (Schistosoma mansoni) [%],% Inhibition (Onchocerca lienalis) [%]
0.155,> 11.2,4.29,Cc1cc(NC(=O)CSc2ccc3nnc(-c4cccs4)n3n2)no1,> 11.2,4.97,0,6.7
3.16,3.3,0.392,O=C(CSc1ccc2nnc(-c3ccccn3)n2n1)NCC1CCCO1 (stereo not given),> 11.1,5.24,0,0
0.848,0.237,4.16,CCOC(=O)CNC(=O)CSc1nnc(NC(=O)c2ccccc2Cl)s1,3.81,4.41,0,13.3
0.609,0.382,3.96,O=C(Cc1ccccc1)Nc1nnc(SCC(=O)NC2CCCC2)s1,3.82,4.16,0,6.7
1.82,0.35,4.72,O=C(CSc1ccc2nnc(-c3ccncc3)n2n1)c1ccc(Cl)cc1,4.28,0.425,0,0
1.45,0.356,5.1,O=C(Nc1nnc(SCc2ccccc2Cl)s1)C1CCCCC1,> 11,4.94,0,0
3.64,4.66,> 14.4,COc1ccc(C(=O)Nc2nnc(SCC(=O)NCc3ccccc3Cl)s2)c(OC)c1,> 14.4,> 14.4,100,0
0.324,0.435,4.24,COC(=O)c1ccc(NC(=O)CSc2nnc(NC(=O)c3cc(Cl)ccc3OC)s2)cc1,4.1,4.49,16.7,0
1.16,0.483,0.791,Cc1onc(-c2ccccc2Cl)c1C(=O)Nc1nnc(SCC(=O)Nc2ccc3c(c2)OCO3)s1,2.1,3.2,0,13.3
0.653,0.45,4.55,O=C(CSc1nnc(NC(=O)c2ccccc2C(F)(F)F)s1)Nc1ccc2c(c1)OCO2,3.97,4.76,0,0
1.2,0.383,5.12,O=C(CSc1nnc(NC(=O)c2cccs2)s1)NCc1ccccc1Cl,4.21,4.32,16.7,13.3
8.18,4.25,4.25,O=C(CSc1nnc(NC(=O)c2cc(Cl)ccc2Cl)s1)Nc1ccc2c(c1)OCO2,1.94,0.409,0,13.3
0.398,0.352,4.54,COc1ccc(CCNC(=O)CSc2nnc(NC(=O)c3cc(Cl)ccc3Cl)s2)cc1OC,0.526,0.239,8.3,13.3
1.14,4.74,4.74,Cc1csc(NC(=O)CSc2nnc(NC(=O)c3ccco3)s2)n1,5.73,5.1,0,0
1.72,4.51,0.451,O=C(CSc1nnc(NC(=O)COc2ccc(Cl)cc2)s1)NCc1ccc2c(c1)OCO2,3.34,0.433,0,13.3
1.44,0.428,0.467,O=C(CSc1nnc(NC(=O)COc2ccc(Cl)cc2)s1)NCc1ccco1,0.462,0.408,0,6.7
3.42,2,0.466,O=C(CSc1nnc(NC(=O)COc2ccc(Cl)cc2)s1)NCC1CCCO1 (stereo not given),3.54,0.416,0,13.3
2.42,5.04,5.04,CN(C)S(=O)(=O)c1ccc(C(=O)Nc2nnc(SCC(=O)NCc3ccco3)s2)cc1,3.06,0.933,0,6.7
1.13,0.456,4.51,CC(C)(C)C(=O)Nc1nnc(SCC(=O)Nc2ccc(Cl)c(Cl)c2)s1,2.84,4.66,0,0
> 8.44,> 8.44,2.73,COc1ccc(Cl)cc1NC(=O)CSc1nnc(NC(=O)Cc2ccc(F)cc2)s1,> 8.44,> 8.44,100,0
3.16,3.3,0.392,CC(Sc1ccc2nnc(CCNC(=O)c3ccccc3)n2n1)c1ccccc1 (stereo not given),> 12.1,5.24,66.7,0
